Test results taken from ChEMBL document CHEMBL1781932 (J Med Chem, 2011).
In brackets after ≈: the same amount, converted by molar mass.

What was measured:
Format in all cases: functional
Escherichia coli [1] = assay: Antimicrobial activity against tetracycline-susceptible Escherichia coli isolate 107 by CLSI dilution method
How it was run: (§1)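 Broth microdilution per CLSI in fresh cation-adjusted Mueller Hinton broth, kept at 4 °C before testing, with defibrinated horse blood added as appropriate. Strains were from ATCC. MIC in µg/mL. Runs were accepted when comparator antibiotics against ATCC quality-control strains fell within recommended ranges.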

Escherichia coli [2] = assay: Antimicrobial activity against tetracycline-resistant Escherichia coli isolate 155 harboring tetA gene by CLSI dilution method
Staphylococcus aureus [3] = assay: Antimicrobial activity against tetracycline-susceptible Staphylococcus aureus isolate 101 by CLSI dilution method
Klebsiella pneumoniae [4] = assay: Antimicrobial activity against tetracycline-susceptible Klebsiella pneumoniae isolate 109 by CLSI dilution method; how it was run: as §1
Enterococcus faecalis [5] = assay: Antimicrobial activity against tetracycline-susceptible Enterococcus faecalis isolate 103 by CLSI dilution method; how it was run: as §1
Pseudomonas aeruginosa = assay: Antimicrobial activity against tetracycline-susceptible Pseudomonas aeruginosa isolate 111 by CLSI dilution method; how it was run: as §1
Staphylococcus aureus [6] = assay: Antimicrobial activity against methicillin-, tetracycline-resistant Staphylococcus aureus isolate 161 harboring tetM gene by CLSI dilution method
Streptococcus pneumoniae [7] = assay: Antimicrobial activity against tetracycline-susceptible Streptococcus pneumoniae isolate 106 by CLSI dilution method; how it was run: as §1
Klebsiella pneumoniae [8] = assay: Antimicrobial activity against tetracycline-resistant Klebsiella pneumoniae isolate 153 harboring tetA gene by CLSI dilution method
Streptococcus pneumoniae [9] = assay: Antimicrobial activity against tetracycline-resistant Streptococcus pneumoniae isolate 160 harboring tetM gene by CLSI dilution method
Acinetobacter baumannii = assay: Antimicrobial activity against tetracycline-susceptible Acinetobacter baumannii isolate 110 by CLSI dilution method; how it was run: as §1
Staphylococcus aureus [10] = assay: Antimicrobial activity against tetracycline-resistant Staphylococcus aureus isolate 158 harboring tetK gene by CLSI dilution method
Enterobacter cloacae = assay: Antimicrobial activity against tetracycline-susceptible Enterobacter cloacae isolate 108 by CLSI dilution method; how it was run: as §1
Enterococcus faecalis [11] = assay: Antimicrobial activity against tetracycline-resistant Enterococcus faecalis isolate 159 harboring […] gene by CLSI dilution method

CN(C)[C@@H]1C(O)=C(C(N)=O)C(=O)[C@@]2(O)C(O)=C3C(=O)c4c(cc5c(CN6CCC6)cccc5c4O)C[C@H]3C[C@@H]12
MIC (Escherichia coli [1]): 8 µg/mL (≈ 15 µM) | MIC (Escherichia coli [2]): > 32 µg/mL | MIC (Staphylococcus aureus [3]): 1 µg/mL (≈ 1.87 µM) | MIC (Klebsiella pneumoniae [4]): 16 µg/mL (≈ 30 µM) | MIC (Enterococcus faecalis [5]): 2 µg/mL (≈ 3.75 µM) | MIC (Pseudomonas aeruginosa): > 32 µg/mL | MIC (Staphylococcus aureus [6]): 4 µg/mL (≈ 7.5 µM) | MIC (Streptococcus pneumoniae [7]): 0.25 µg/mL (≈ 0.469 µM) | MIC (Klebsiella pneumoniae [8]): > 32 µg/mL | MIC (Streptococcus pneumoniae [9]): 2 µg/mL (≈ 3.75 µM) | MIC (Acinetobacter baumannii): 32 µg/mL (≈ 60 µM) | MIC (Staphylococcus aureus [10]): 0.5 µg/mL (≈ 0.937 µM)

CN(C)[C@@H]1C(O)=C(C(N)=O)C(=O)[C@@]2(O)C(O)=C3C(=O)c4c(cc5c(N)cccc5c4O)C[C@H]3C[C@@H]12
MIC (Escherichia coli [1]): > 32 µg/mL | MIC (Escherichia coli [2]): > 32 µg/mL | MIC (Staphylococcus aureus [3]): 2 µg/mL (≈ 4.17 µM) | MIC (Klebsiella pneumoniae [4]): > 32 µg/mL | MIC (Enterococcus faecalis [5]): 4 µg/mL (≈ 8.34 µM) | MIC (Pseudomonas aeruginosa): > 32 µg/mL | MIC (Staphylococcus aureus [6]): 4 µg/mL (≈ 8.34 µM) | MIC (Streptococcus pneumoniae [7]): 2 µg/mL (≈ 4.17 µM) | MIC (Enterobacter cloacae): > 32 µg/mL | MIC (Klebsiella pneumoniae [8]): > 32 µg/mL | MIC (Acinetobacter baumannii): 8 µg/mL (≈ 16.7 µM) | MIC (Staphylococcus aureus [10]): 2 µg/mL (≈ 4.17 µM)

CN(C)[C@@H]1C(O)=C(C(N)=O)C(=O)[C@@]2(O)C(O)=C3C(=O)c4c(cc5cc(N)ccc5c4O)C[C@H]3C[C@@H]12
MIC (Escherichia coli [1]): > 32 µg/mL | MIC (Escherichia coli [2]): > 32 µg/mL | MIC (Klebsiella pneumoniae [4]): > 32 µg/mL | MIC (Enterococcus faecalis [5]): 4 µg/mL (≈ 8.34 µM) | MIC (Pseudomonas aeruginosa): > 32 µg/mL | MIC (Streptococcus pneumoniae [7]): 2 µg/mL (≈ 4.17 µM) | MIC (Enterobacter cloacae): > 32 µg/mL | MIC (Klebsiella pneumoniae [8]): > 32 µg/mL | MIC (Streptococcus pneumoniae [9]): 8 µg/mL (≈ 16.7 µM) | MIC (Acinetobacter baumannii): 16 µg/mL (≈ 33.4 µM)

CN(C)[C@@H]1C(O)=C(C(N)=O)C(=O)[C@@]2(O)C(O)=C3C(=O)c4c(cc5ccc(CN6CCC6)cc5c4O)C[C@H]3C[C@@H]12
MIC (Escherichia coli [1]): 1 µg/mL (≈ 1.87 µM) | MIC (Escherichia coli [2]): 8 µg/mL (≈ 15 µM) | MIC (Staphylococcus aureus [3]): 0.5 µg/mL (≈ 0.937 µM) | MIC (Klebsiella pneumoniae [4]): 4 µg/mL (≈ 7.5 µM) | MIC (Enterococcus faecalis [5]): 0.5 µg/mL (≈ 0.937 µM) | MIC (Pseudomonas aeruginosa): 32 µg/mL (≈ 60 µM) | MIC (Enterococcus faecalis [11]): 4 µg/mL (≈ 7.5 µM) | MIC (Staphylococcus aureus [6]): 2 µg/mL (≈ 3.75 µM) | MIC (Streptococcus pneumoniae [7]): 0.125 µg/mL (≈ 0.234 µM) | MIC (Klebsiella pneumoniae [8]): 8 µg/mL (≈ 15 µM) | MIC (Streptococcus pneumoniae [9]): 0.25 µg/mL (≈ 0.469 µM) | MIC (Staphylococcus aureus [10]): 0.5 µg/mL (≈ 0.937 µM)

CN(C)CCOc1c2c(c(O)c3cc(CN4CCC4)ccc13)C(=O)C1=C(O)[C@]3(O)C(=O)C(C(N)=O)=C(O)[C@@H](N(C)C)[C@@H]3C[C@@H]1C2
MIC (Escherichia coli [1]): 8 µg/mL (≈ 12.9 µM) | MIC (Escherichia coli [2]): > 32 µg/mL | MIC (Staphylococcus aureus [3]): 4 µg/mL (≈ 6.44 µM) | MIC (Klebsiella pneumoniae [4]): 32 µg/mL (≈ 51.6 µM) | MIC (Enterococcus faecalis [5]): 8 µg/mL (≈ 12.9 µM) | MIC (Pseudomonas aeruginosa): > 32 µg/mL | MIC (Staphylococcus aureus [6]): 8 µg/mL (≈ 12.9 µM) | MIC (Streptococcus pneumoniae [7]): 1 µg/mL (≈ 1.61 µM) | MIC (Enterobacter cloacae): 16 µg/mL (≈ 25.8 µM) | MIC (Klebsiella pneumoniae [8]): > 32 µg/mL | MIC (Streptococcus pneumoniae [9]): 2 µg/mL (≈ 3.22 µM) | MIC (Acinetobacter baumannii): > 32 µg/mL | MIC (Staphylococcus aureus [10]): 4 µg/mL (≈ 6.44 µM)

CNC(=O)Oc1c2c(c(O)c3cc(CN4CCC4)ccc13)C(=O)C1=C(O)[C@]3(O)C(=O)C(C(N)=O)=C(O)[C@@H](N(C)C)[C@@H]3C[C@@H]1C2
MIC (Escherichia coli [1]): 32 µg/mL (≈ 52.8 µM) | MIC (Escherichia coli [2]): > 32 µg/mL | MIC (Staphylococcus aureus [3]): 8 µg/mL (≈ 13.2 µM) | MIC (Klebsiella pneumoniae [4]): > 32 µg/mL | MIC (Enterococcus faecalis [5]): 8 µg/mL (≈ 13.2 µM) | MIC (Pseudomonas aeruginosa): > 32 µg/mL | MIC (Streptococcus pneumoniae [7]): 1 µg/mL (≈ 1.65 µM) | MIC (Enterobacter cloacae): > 32 µg/mL | MIC (Klebsiella pneumoniae [8]): > 32 µg/mL | MIC (Streptococcus pneumoniae [9]): 4 µg/mL (≈ 6.59 µM) | MIC (Acinetobacter baumannii): > 32 µg/mL

CCCNc1c2c(c(O)c3cc(CN4CCC4)ccc13)C(=O)C1=C(O)[C@]3(O)C(=O)C(C(N)=O)=C(O)[C@@H](N(C)C)[C@@H]3C[C@@H]1C2
MIC (Escherichia coli [1]): 16 µg/mL (≈ 27.1 µM) | MIC (Escherichia coli [2]): > 32 µg/mL | MIC (Staphylococcus aureus [3]): 4 µg/mL (≈ 6.77 µM) | MIC (Klebsiella pneumoniae [4]): 32 µg/mL (≈ 54.2 µM) | MIC (Enterococcus faecalis [5]): 4 µg/mL (≈ 6.77 µM) | MIC (Pseudomonas aeruginosa): > 32 µg/mL | MIC (Enterococcus faecalis [11]): 16 µg/mL (≈ 27.1 µM) | MIC (Streptococcus pneumoniae [7]): 0.5 µg/mL (≈ 0.846 µM) | MIC (Enterobacter cloacae): > 32 µg/mL | MIC (Klebsiella pneumoniae [8]): > 32 µg/mL | MIC (Streptococcus pneumoniae [9]): 2 µg/mL (≈ 3.39 µM) | MIC (Acinetobacter baumannii): 16 µg/mL (≈ 27.1 µM) | MIC (Staphylococcus aureus [10]): 4 µg/mL (≈ 6.77 µM)

CCCN(CCC)c1c2c(c(O)c3cc(CN4CCC4)ccc13)C(=O)C1=C(O)[C@]3(O)C(=O)C(C(N)=O)=C(O)[C@@H](N(C)C)[C@@H]3C[C@@H]1C2
MIC (Escherichia coli [1]): 32 µg/mL (≈ 50.6 µM) | MIC (Escherichia coli [2]): > 32 µg/mL | MIC (Staphylococcus aureus [3]): 0.5 µg/mL (≈ 0.79 µM) | MIC (Klebsiella pneumoniae [4]): > 32 µg/mL | MIC (Enterococcus faecalis [5]): 0.5 µg/mL (≈ 0.79 µM) | MIC (Pseudomonas aeruginosa): > 32 µg/mL | MIC (Enterococcus faecalis [11]): 4 µg/mL (≈ 6.32 µM) | MIC (Streptococcus pneumoniae [7]): 0.125 µg/mL (≈ 0.198 µM) | MIC (Enterobacter cloacae): > 32 µg/mL | MIC (Klebsiella pneumoniae [8]): > 32 µg/mL | MIC (Streptococcus pneumoniae [9]): 0.5 µg/mL (≈ 0.79 µM) | MIC (Acinetobacter baumannii): 8 µg/mL (≈ 12.6 µM) | MIC (Staphylococcus aureus [10]): 0.5 µg/mL (≈ 0.79 µM)

CN(C)[C@@H]1C(O)=C(C(N)=O)C(=O)[C@@]2(O)C(O)=C3C(=O)c4c(cc5ccccc5c4O)C[C@H]3C[C@@H]12
MIC (Escherichia coli [1]): > 32 µg/mL | MIC (Escherichia coli [2]): > 32 µg/mL | MIC (Staphylococcus aureus [3]): 1 µg/mL (≈ 2.15 µM) | MIC (Enterococcus faecalis [5]): 0.5 µg/mL (≈ 1.08 µM) | MIC (Pseudomonas aeruginosa): > 32 µg/mL | MIC (Staphylococcus aureus [6]): 1 µg/mL (≈ 2.15 µM) | MIC (Streptococcus pneumoniae [7]): 0.25 µg/mL (≈ 0.538 µM) | MIC (Streptococcus pneumoniae [9]): 0.25 µg/mL (≈ 0.538 µM) | MIC (Acinetobacter baumannii): 8 µg/mL (≈ 17.2 µM)

CN(C)[C@@H]1C(O)=C(C(N)=O)C(=O)[C@@]2(O)C(O)=C3C(=O)c4c(cc5ccc(CN6CCCC6)cc5c4O)C[C@H]3C[C@@H]12
MIC (Escherichia coli [1]): 1 µg/mL (≈ 1.83 µM) | MIC (Staphylococcus aureus [3]): 0.5 µg/mL (≈ 0.913 µM) | MIC (Enterococcus faecalis [5]): 0.25 µg/mL (≈ 0.457 µM) | MIC (Pseudomonas aeruginosa): > 32 µg/mL | MIC (Enterococcus faecalis [11]): 2 µg/mL (≈ 3.65 µM) | MIC (Staphylococcus aureus [6]): 2 µg/mL (≈ 3.65 µM) | MIC (Streptococcus pneumoniae [7]): 0.0625 µg/mL (≈ 0.114 µM) | MIC (Enterobacter cloacae): 4 µg/mL (≈ 7.3 µM) | MIC (Klebsiella pneumoniae [8]): 4 µg/mL (≈ 7.3 µM) | MIC (Streptococcus pneumoniae [9]): 0.125 µg/mL (≈ 0.228 µM) | MIC (Acinetobacter baumannii): 1 µg/mL (≈ 1.83 µM) | MIC (Staphylococcus aureus [10]): 0.25 µg/mL (≈ 0.457 µM)

CN(C)c1ccc(O)c2c1C[C@H]1C[C@H]3[C@H](N(C)C)C(O)=C(C(N)=O)C(=O)[C@@]3(O)C(O)=C1C2=O [MINOCYCLINE]
MIC (Escherichia coli [1]): 0.5 µg/mL (≈ 1.09 µM) | MIC (Escherichia coli [2]): 8 µg/mL (≈ 17.5 µM) | MIC (Staphylococcus aureus [3]): 0.0625 µg/mL (≈ 0.137 µM) | MIC (Pseudomonas aeruginosa): 16 µg/mL (≈ 35 µM) | MIC (Enterococcus faecalis [11]): 16 µg/mL (≈ 35 µM) | MIC (Staphylococcus aureus [6]): 8 µg/mL (≈ 17.5 µM) | MIC (Streptococcus pneumoniae [7]): < 0.0156 µg/mL | MIC (Enterobacter cloacae): 2 µg/mL (≈ 4.37 µM) | MIC (Klebsiella pneumoniae [8]): 8 µg/mL (≈ 17.5 µM) | MIC (Streptococcus pneumoniae [9]): 2 µg/mL (≈ 4.37 µM) | MIC (Acinetobacter baumannii): 0.0625 µg/mL (≈ 0.137 µM) | MIC (Staphylococcus aureus [10]): 0.0313 µg/mL (≈ 0.0684 µM)
